In ChEMBL document CHEMBL3045934, “Acaricidal activity of constituents identified in Foeniculum vulgare fruit oil against Dermatophagoides spp. (Acari: Pyroglyphidae)” (J Agric Food Chem, 2004) one finds LD50 and Ratio data, which are given here for six compounds.

Data set [1] is described as follows: Acute toxicity in po dosed Rattus norvegicus (rat). Format: organism-based. As to conditions: in vivo.
Data set [2] deals with Dermatophagoides farinae. Description: Acaricidal activity against 7 to 10 day-old Dermatophagoides farinae adult after 24 hr by microscopy. Format: functional. In outline: (§1)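 Mites exposed by direct contact in a lidded container, held at 25 ± 1 °C, 75% relative humidity, in darkness. Mortality scored 24 h after treatment under a binocular microscope (20×). Untreated controls run alongside. Three replicates per treatment. LD50 derived by probit analysis.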

Data set [3] relates to Dermatophagoides farinae. Put plainly: Ratio of benzyl benzoate LD50 to compound LD50 for 7 to 10 day-old Dermatophagoides farinae adult after 24 hr by microscopy. Format: functional.
Data set [4] concerns Dermatophagoides pteronyssinus. Put plainly: Acaricidal activity against 7 to 10 day-old Dermatophagoides pteronyssinus adult after 24 hr by microscopy. Format: functional. Put shortly:
as §1

Data set [5] relates to Dermatophagoides pteronyssinus. Description: Ratio of benzyl benzoate LD50 to compound LD50 for 7 to 10 day-old Dermatophagoides pteronyssinus adult after 24 hr by microscopy. Format: functional.

SMILES strings stand for the structures.

The compound `CC12CCC(C1)C(C)(C)C2=O` (centres undefined) [FENCHONE] returned an LD50 in data set [1] of 6160 mg/kg.

Consider `COc1ccc(C=O)cc1`, for which the LD50 with Dermatophagoides farinae [2] came to 11.3 mg/m2; in data set [4], 10.1 mg/m2. In addition, the Ratio came to 7.9 in the data set on Dermatophagoides farinae [3] and 6.7 in data set [5].

With `O=C(OCc1ccccc1)c1ccccc1` [BENZYL BENZOATE], the values for the LD50 (in the data set on Dermatophagoides farinae [2]; in data set [4]) were 89.2 mg/m2 and 67.5 mg/m2, respectively.

For the compound `CC1(C)C(=O)[C@@]2(C)CCC1C2` [(+)-FENCHONE], the LD50 with Dermatophagoides farinae [2] is 38.9 mg/m2; in data set [4] it was 43.2 mg/m2. In addition, the Ratio turned out to be 2.3 in the data set on Dermatophagoides farinae [3] and 1.6 in data set [5].

In the case of `C=CCc1ccc(OC)cc1` [ESTRAGOLE], the LD50 was found to be 413.3 mg/m2 in the data set on Dermatophagoides farinae [2] and 389.9 mg/m2 in data set [4]. Moreover, the Ratio (with Dermatophagoides farinae [3]; in data set [5]) was 0.2 throughout.

With `CC1(C)C(=O)[C@]2(C)CCC1C2` [(-)-FENCHONE], the LD50 in the data set with Dermatophagoides farinae [2] is 41.8 mg/m2; in data set [4] it was 48.7 mg/m2. The Ratio with Dermatophagoides farinae [3] was determined as 2.1; in data set [5], 1.4.
